# Assay results collected from several papers.
# Protocols differ between the studies behind these lines. pEC50, pIC50: −log10 of the molar value.
SMILES,tested on,test,test system,setting,measurement,result
COC(=O)/C=C/c1nn(CC2CCCC2)c2ncnc(N)c12,FLO-1,"cell growth or viability, resazurin",,5 days,pEC50,< 4.52
CCN(CC)CCCC(C)Nc1ccnc2cc(Cl)ccc12 (stereo not drawn),Plasmodium falciparum,"parasite growth, SYBR Green",3D7,"25 nM, blood stage",inhibition,52.5%
CNc1ncc2c(/C=C/C(=O)N3CCCC(OC)C3)nn(Cc3cccc(C)c3)c2n1 (stereo not drawn),FLO-1,"cell growth or viability, resazurin",,5 days,pEC50,4.86
Cn1cc2c3c1C(=O)C(NCCc1ccc(O)cc1)=CC3=[N+](C)CC2,Plasmodium falciparum,"parasite growth, SYBR Green",DD2,blood stage,pIC50,7.32
O=C(/C=C/c1cn(Cc2cn(-c3ccnc4cc(Cl)ccc34)nn2)c2ccccc12)c1cccc([N+](=O)[O-])c1,Plasmodium falciparum,"parasite growth, SYBR Green",3D7,"10 µM, blood stage",inhibition,36%
CCOC(Cn1nc(/C=C/C(=O)N2CCC(OC)CC2)c2cnc(NC)nc21)OCC,FLO-1,"cell growth or viability, resazurin",,5 days,pEC50,< 4.52
COc1cccc(C(=O)/C=C/c2cn(Cc3cn(-c4ccnc5cc(Cl)ccc45)nn3)c3ccccc23)c1,Plasmodium falciparum,"parasite growth, SYBR Green",3D7,"5 µM, blood stage",inhibition,2.88%
O=C1C=C2NCCc3c[nH]c(c32)C1=O,Plasmodium falciparum,"parasite growth, SYBR Green",W2,blood stage,pIC50,4.60
O=C(/C=C/c1cn(Cc2cn(-c3ccnc4cc(Cl)ccc34)nn2)c2ccccc12)c1ccc(F)cc1,Plasmodium falciparum,"parasite growth, SYBR Green",3D7,"10 µM, blood stage",inhibition,47.1%
CNc1ncc2c(/C=C/C(=O)N3CCC(OC)CC3)nn(CC3CCCCC3)c2n1,FLO-1,"cell growth or viability, resazurin",,5 days,pEC50,5.15
O=C(/C=C/c1cn(Cc2cn(-c3ccnc4cc(Cl)ccc34)nn2)c2ccccc12)c1cc(OCc2ccccc2)cc(OCc2ccccc2)c1,Plasmodium falciparum,"parasite growth, SYBR Green",3D7,"10 µM, blood stage",inhibition,49%
C=CC(=O)NC1CCN(c2ncc3ncnc(Nc4ccc(Oc5ccc6c(c5)ncn6C)c(C)c4)c3n2)CC1,SW900,cell growth or viability,,,pEC50,7.33
COC1=CC2=[N+](C)CCc3c[nH]c(c32)C1=O,Plasmodium falciparum,"parasite growth, SYBR Green",DD2,blood stage,pIC50,5.79
CNc1ncc2c(/C=C/C(=O)N3CCC(O)CC3)nn(CC3CCCC3)c2n1,FLO-1,"cell growth or viability, resazurin",,5 days,pEC50,< 4.52
O=C(NO)c1ccc(CNc2nc3cccc(-c4ccc5c(c4)OCO5)n3n2)cc1,NCI-H460,"cell growth or viability, SRB",,,GI50,0.68 µM
